System: MS2 coat protein
Assay: apparent Kd, MS2 coat protein; higher = weaker binding; RNA-MaP array; FMN 200 µM where present
Outline: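 Binding was read on Illumina sequencing-chip clusters where stalled E. coli RNA polymerase had transcribed each design. A titration of SNAP-549-labelled MS2 coat protein began at 0.7 or 1.5 nM and doubled to 3 µM, once without ligand and once with constant ligand, in 100 mM Tris-HCl pH 7.5, 80 mM KCl, 4 mM MgCl2, BSA, DTT, yeast tRNA and Tween-20. The apparent Kd is the median of filtered per-cluster binding-curve fits, based on green signal normalised to red-channel RNA signal and control-cluster median Fmax.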

[1] = designed as: OFF switch for flavin mononucleotide, no ligand
[2] = ligand present: flavin mononucleotide, designed as: OFF switch for flavin mononucleotide
[3] = designed as: ON switch for flavin mononucleotide, no ligand
[4] = ligand present: flavin mononucleotide, designed as: ON switch for flavin mononucleotide

Sequence: UUACUAUCACAGAAGGGUGGAUAGUAUAUAGACGCAGGAUAUGUGACAUGAGGAUCACCCAUGUUUCACCGGCAUGAGGAUCAA
- apparent Kd [1]: 0.0114 µM
- apparent Kd [2]: 0.0153 µM

Sequence: AAGUAGGUAGGAUAUACAUGGAUAUACAUUCAUGUGGACCUACAUGAGGAUCACCCAUGUAGAAGGACCUAAUA
- apparent Kd [1]: 0.0432 µM
- apparent Kd [2]: 0.0416 µM

Sequence: GACUGAUUGUAGAAGGUACUUAAUACUCAUGUAACAUGAGGAUCACCCAUGUAUCAACAAUAUUGUAAGGAUAUACAUAUCUCA
- apparent Kd [3]: 0.231 µM
- apparent Kd [4]: 0.103 µM

Sequence: AGAUGGUGAUGUUAUCUUCGUCGGACAUGAGGAUCACCCAUGUAGGAUAUGCUACUCAAAGAGUAGCAGAAGGACAUGUAUCUU
- apparent Kd [1]: 0.119 µM
- apparent Kd [2]: 0.896 µM

Sequence: UGGUACUAGGGAGGAUAUGGGAAGAUACAUGAGGAUCACCCAUGUUUAAGAAUGCCGAGAGGCAACUAGAAGGCCCUACUACCU
- apparent Kd [3]: 0.294 µM
- apparent Kd [4]: 0.0206 µM

Sequence: GUAGCGUAUGUAGGAUAUCGGUCAGUUUCUGAUCGAGAAGGACAUGAGGAUCACCCAUGUAAAUUACCGACUUUGUCGGGCUGC
- apparent Kd [1]: 0.00806 µM
- apparent Kd [2]: 0.0124 µM

Sequence: AGUCAGAGCAGAGGAUAUAUACAUGAGGAUCACCCAUGUGACUGACUAUGCUAGAAAUAGCAUGUAUAGAAGGCUGCUCUGACA
- apparent Kd [1]: 0.0849 µM
- apparent Kd [2]: 0.223 µM

Sequence: AGAAACUACGAGAAGGACAUGAGGAUCACCCAUGUAACCACUAUGUGGAAUGUAGGAUAUCGUAGUUUCAGGAUCGUGAGAUCA
- apparent Kd [1]: 0.00617 µM
- apparent Kd [2]: 0.00984 µM

Sequence: UCGAUGCUAGGAUAUACUUAUAAAACUACUGUAGAGUCUUCACAUGAGGAUCACCCAUGUAGAAGGAGCAUCUA
- apparent Kd [1]: 0.02 µM
- apparent Kd [2]: 0.016 µM

Sequence: UGUGUGUGGGCAGGAUAUGCAUGAAGAUGUAUGAUGUAGUGUGAUGUAACAUGAGGAUCACCCAUGUAGAAGGGCCGGUGUGUG
- apparent Kd [1]: 0.116 µM
- apparent Kd [2]: 0.139 µM

Sequence: AUCAGCUCGUCAGGAUAUGCGUCACUGCGUCAGCAGUGUGGUAAGAUCACAUGAGGAUCACCCAUGUAGAAGGGACGAGCUGAU
- apparent Kd [1]: 0.00959 µM
- apparent Kd [2]: 0.0882 µM

Sequence: UAGGUGUGAGGAUAUGGUAAAGAUAAGAUGAUGAAAGAACUCCAGAAGGCACAUGAGGAUCACCCAUGUAGAUG
- apparent Kd [1]: 0.028 µM
- apparent Kd [2]: 0.0708 µM

Sequence: UCAGGUCGGGAAGGAUAUCGGCCGCGAAGAGCUCGAGAAGGUCCCGACAUGAGGAUCACCCAUGUUGAAGGGUCCUAACGUGCC
- apparent Kd [1]: 0.158 µM
- apparent Kd [2]: 0.0934 µM

Sequence: GCCAGGAUGUAAGGAUAUGCUGAGGAUAACUCAGCAGAAGGUACAUGAGGAUCACCCAUGUAAUCCAAUAAUAAAUAACCUGGC
- apparent Kd [1]: 0.0118 µM
- apparent Kd [2]: 0.0238 µM

Sequence: GCCAUCACAUGAGGAUAUGCUCCCGUUUCGGGAGCAGAAGGCGUGUCAUUAGACAUGAGGAUCACCCAUGUAGUUAAGAUGGCA
- apparent Kd [3]: 0.667 µM
- apparent Kd [4]: 0.0228 µM

Sequence: UGAUGAGGUUAGAAGGUACAGAGUAGUGGACCAAACAUGAGGAUCACCCAUGUCAUGGGAGGGAGUAAGGAUAUAAAGUUGUAG
- apparent Kd [1]: 0.0637 µM
- apparent Kd [2]: 0.0512 µM

Sequence: UAGGAUCAACGAGGAUAUAAUAGGUUCAAUUUUUUAUAUUGUUUACAUGAGGAUCACCCAUGUUAUUAGAAGGCGUAUGGGAUU
- apparent Kd [3]: 0.0535 µM
- apparent Kd [4]: 0.0369 µM

Sequence: AACAAAUAUGAUCAUUAUGUAAGGCAGGAUAUCCCACAUGAGGAUCACCCAUGUACAGUACAUAGGGAGAAGGGCCGAAUGGGA
- apparent Kd [3]: 0.0721 µM
- apparent Kd [4]: 0.0068 µM

Sequence: GGAGCCGGUACUGAGGAUAUUCAUAUUAAAACAUGAGGAUCACCCAUGUAGGCCAGAAGGCCUUGGGAGAAGGCAGAUCGGCUCC
- apparent Kd [3]: 0.408 µM
- apparent Kd [4]: 0.0259 µM

Sequence: CUUUAGCUAGGAUAUACAUGAGGAUCACCCAUGUUAGCGGUCAAUUGGGCCGCGGGUUGUAGAAGGAGCAUUAA
- apparent Kd [1]: 0.0325 µM
- apparent Kd [2]: 0.0534 µM

Sequence: AUGCUAUACGAAGGAUAUGGUUACAUGAGGAUCACCCAUGUUAUUCUUGUUUUCUUGUUUAUGUUCCAGAAGGUCGUAUAGCUA
- apparent Kd [1]: 0.0473 µM
- apparent Kd [2]: 0.0382 µM

Sequence: GCAGCAAUCUUUAACAUGAGGAUCACCCAUGUCGAGAGAUAUGAGGAUAUGCAUCUGAAGAAGAUGCAGAAGGCAUUGUGCUGC
- apparent Kd [3]: 0.00626 µM
- apparent Kd [4]: 0.005 µM

Sequence: GACUUUUCUGAGGAUAUUGCAUCAUACGAUUUAUAAGAAGGCAGAACAUGAGGAUCACCCAUGUGGGUUUUUAG
- apparent Kd [1]: 0.0417 µM
- apparent Kd [2]: 0.0911 µM

From the EternaBench riboswitch data
